Shown are actives, neighbours in structure and some others; about 1.5% of the full set was active somewhere.
aDG glyco act – increases alpha dystroglycan glycosylation | activation, % at 10 µM | actives 0.22% (n = 360,000) | Pro5-aDG cells, alpha-DG glycosylation AlphaScreen (IIH6); 0% Pro5, 100% B10-LARGE cell signal;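 active = activation of at least 8% versus controls, or a plate z-score of at least 8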;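 note: Pro5 are CHO cells carrying HIG-tagged alpha-DG that lacks glycosylation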
Rev-erbA mod – modulators of human Rev-erb alpha DNA binding. activity, % at 10 µM. Rev-erbα–FITC-DNA binding, fluorescence polarization, 90 min. actives 0.79% (n = 370,000). P20393. AID 1259318;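 active = activity above about 14%, limit read from the data; passing the limit was not always enough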;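 note: 0% = DMSO wells with 35 nM protein and 100% = DMSO wells with 750 nM protein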
CSN deneddyl inh – inhibitors of human CSN-mediated cullin deneddylation; actives 0.38% (n = 360,000); Purified CSN, SCF-Nedd8-OG deneddylation, fluorescence polarization; Q92905; inhibition, % at 12.5 µM;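 active = pattern-corrected inhibition above about 35%, with an unprinted fluorescence ratio check between 0.5 and 1.5, limit read from the data, passing the limit was not always enough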;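 note: 0% = enzyme with substrate and 100% = substrate without enzyme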
Target sequence (Q92905 whole entry, looked up, one chain of several): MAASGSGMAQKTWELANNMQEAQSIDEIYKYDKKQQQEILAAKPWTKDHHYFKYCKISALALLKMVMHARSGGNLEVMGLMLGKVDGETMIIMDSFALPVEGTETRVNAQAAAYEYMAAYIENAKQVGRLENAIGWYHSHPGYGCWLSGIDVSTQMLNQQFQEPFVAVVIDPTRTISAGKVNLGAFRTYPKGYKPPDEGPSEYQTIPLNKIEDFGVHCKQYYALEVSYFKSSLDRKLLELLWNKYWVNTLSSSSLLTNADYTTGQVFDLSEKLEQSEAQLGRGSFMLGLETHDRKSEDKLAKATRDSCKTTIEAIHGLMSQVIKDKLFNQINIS
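Material: human Csn5 produced in HEK293T cells; Input: enzyme 0.24 nM; Reagent: SCFSkp2-Nedd8OG substrate at 10 nM final; Dosing: 12.5 µM compound; Incubation: 90 min reaction at room temperature; Detection: fluorescence polarization of the substrate; Evaluation: % inhibition of substrate cleavage by Csn5; Control set: substrate-only high control, full reaction low control.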
HNF4A DNA FP – change in binding of human HNF4 alpha to DNA; P41235; HNF4a-FITC DNA binding, fluorescence polarization, 1 h; activity change, % at 10 µM; actives 0.3% (n = 360,000); AID 1224865; in the data active = activity change above about 30%, passing the limit was not always enough
NR1D1 mod conf – confirmation of modulators of human Rev-erb alpha DNA binding; shares compounds with Rev-erbA mod; Rev-erb alpha FITC-DNA binding, fluorescence polarization, 90 min; actives 61% (n = 3,000); activation, % at 25 µM;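 active = activation at or above a set limit, or at least 3 SD above the negative control mean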;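 note: 0% = 35 nM protein with DMSO and 100% = 750 nM protein high control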
RORg DNA counter – RORgamma DNA-binding activity, dose-response counter-screen | actives 8% (n = 910) | AID 1259320 | purified RORgamma protein-FITC-DNA binding, fluorescence polarization | shares compounds with Rev-erbA mod | IC50, µM;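 active = Compounds whose fitted half-maximal concentration for disrupting protein-DNA binding is below 10 micromolar; the record names Rev-erb in its text, so the target is in doubt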
Numbers without * were called inactive; i = inactive; . = no result given.

SMILES	aDG glyco act	Rev-erbA mod	CSN deneddyl inh	HNF4A DNA FP	NR1D1 mod conf	others
CC(C)Oc1ccc(CN2CCCC(CO)(Cc3ccccc3)C2)cc1CO (stereo not drawn)	0.2	1.5	-0.1	3.5	.
Cc1cc(-c2csc3nc[nH]c(=S)c23)cc(C)c1C	0.6	61.2*	-3.6	2.4	62.3*	RORg DNA counter=>40
Cc1cn2c(N)c(C=C3C=C(Cl)C(=O)C(Cl)=C3)c(=O)nc2s1	-0.4	26.3*	62.4	107.8*	11.6
COc1ccc(C(=O)COC(=O)c2cc(S(=O)(=O)N3CCCCC3)ccc2N2CCOCC2)c(OC)c1	-0.3	17.6*	-2.4	-1.1	11.7
CCC(NC(=O)C1CCCN(c2ncccn2)C1)c1ccccc1 (stereo not drawn)	.	3.7	.	.	.
CCOC(=O)CC[C@@H]1CC[C@]2(CCCN(C(=O)C3CCCC3)C2)O1	.	-0.8	.	.	.
COc1cc(S(N)(=O)=O)c(OC)cc1N	0.0	2.8	2.4	-6.5	.
CCCCCC(=O)NC1CCCCN(Cc2cccc(Cl)c2)C1=O (stereo not drawn)	.	1.7	.	.	.
COc1cccc(CC(=O)Nc2sc3c(c2C(N)=O)CCCC3)c1	-0.1	29.4*	1.8	-1.9	1.9
CC(=O)[C@H]1CCC2C3CC=C4C[C@@H](OC(=O)CCC(=O)O)CC[C@]4(C)C3CC[C@@]21C (stereo partly drawn)	.	-3.2	.	.	.
O=C(CSc1nnc(-c2cccs2)n1-c1ccccc1)N1CCCc2ccccc21	0.1	109.7*	4.6	0.9	100.7*	RORg DNA counter=i
Cc1ccsc1C(=O)Nc1ccc(O)c(-c2nc3ccccc3s2)c1	0.0	449.8*	14.8	5.4	353.9*	RORg DNA counter=>40
COc1ccc(-c2nn(C)c3sc(C(=O)NCc4ccco4)cc23)cc1OC	0.1	58.3*	0.6	0.7	51.7*	RORg DNA counter=i
CCOC(=O)[C@]12CCCC3=C1N(CCC3)C(=O)[C@@H](CC(=O)NCCC(C)C)C2	.	-4.4	.	.	.
C[C@@H](NC(=O)C[C@H]1CC[C@H]2[C@@H](COc3ccc(NC(=O)Nc4ccccc4)cc3C(=O)N2C)O1)c1ccccc1	.	26.2*	.	.	20.3*
COc1ccc(OC)c(Nc2ncnc3ccc(Br)cc23)c1	0.5	59.1*	-1.0	2.5	29.0*
O=C(NN1CCOCC1)c1cc(-c2ccc(Br)s2)nc2ccccc12	0.3	32.0*	9.3	3.9	6.5
O=C(Nc1ccc(-c2nc3ccccc3s2)c(O)c1)C1=COCCO1	0.2	86.7*	12.5	1.6	12.3
c1ccc2c(CN3CCOCC3)csc2c1	-0.2	-4.2	0.2	-1.6	.
CCOC(=O)CC[C@@H]1CC[C@]2(CCCN(C(=O)c3ccccc3)C2)O1	.	2.0	.	.	.
CC1(C)Cc2c(sc3[nH]c(=S)n(Cc4ccccc4)c(=O)c23)CO1	-0.3	.	3.0	1.1	.
CCOC(=O)Nc1ccc2c(COC(=O)CN(C)S(=O)(=O)c3ccc(C)cc3)cc(=O)oc2c1	-0.1	46.0*	4.4	-2.2	14.0
O=C(COC(=O)c1ccccc1C(=O)c1ccc(Cl)cc1)NCCc1ccccc1	0.2	0.7	0.4	-1.3	.
Cc1oc2c(c1C(=O)N1CCC(C)CC1)C(=O)c1ccccc1C2=O	.	7.8	.	.	.
Brc1ccc2ncc(Br)cc2c1	-0.2	44.5*	-1.0	2.2	32.9*	RORg DNA counter=>40
SMILES	aDG glyco act	Rev-erbA mod	CSN deneddyl inh	HNF4A DNA FP	NR1D1 mod conf	others
O=C(OCC(=O)N1CCN(S(=O)(=O)c2ccc(Cl)cc2)CC1)c1cc(Br)ccc1O	0.0	121.3*	-6.7	2.2	80.1*	RORg DNA counter=i
COC(=O)c1ccc(S(=O)(=O)N2CCC(NC(=O)CCc3ccccc3)CC2)cc1	.	1.2	.	.	.
CCOC(=O)CCSc1nc(C(C)(C)C)cc(C(F)(F)F)c1C#N	-0.2	5.0	1.0	-13.2	.
COc1ccc2c(c1)N[C@@](CCN1C(=O)c3ccccc3C1=O)(c1[nH]c3ccccc3c1CCN1C(=O)c3ccccc3C1=O)C2=O	.	-2.0	.	.	.
Cc1ccc(CNC(=O)c2nnn(CC(=O)Nc3cc(C)cc(C)c3)c2N)cc1	-0.3	24.3*	25.0	-2.2	20.8*
COc1ccc2[nH]c3c(=O)n(Cc4ccc(C(=O)N5CCCCCC5)cc4)c(=S)[nH]c3c2c1	0.3	40.8*	12.3	-2.1	28.7*
CCn1c(=O)n2n(c1=O)[C@]1(C=C(C)C2)CN(Cc2ccc(OC)cc2OC)C(NC(=O)c2ccccc2)=N1	.	10.1	.	.	.
CC1(C)Cc2c(sc3c2c(N)nc(=S)n3Cc2ccccc2)CO1	.	110.5*	.	.	35.8*	RORg DNA counter=>40
COc1cc(Cl)ccc1NC(=S)N(CCN(C)C)C(C)c1ccncc1 (stereo not drawn)	0.0	3.2	1.6	3.7	.
COC(=O)[C@]12C[C@H](CC(=O)N3CCSCC3)C(=O)N(Cc3ccco3)C1=C[C@H](C(C)C)O[C@@H]2C1CC1	.	-5.6	.	.	.
O=C(Nc1c(-c2ccc(F)cc2)nc2ncccn12)C1CC1	.	1.4	.	.	.
CCOC(=O)C(C)Sc1cc(CS(=O)(=O)c2ccccc2)nc(-c2ccccc2)n1 (stereo not drawn)	0.0	29.4*	0.8	3.2	36.1*	RORg DNA counter=>40
COc1cc(/C=C2/SC(=S)N(CC(=O)O)C2=O)ccc1OC(=O)c1ccco1	0.0	25.0*	10.5	29.4	2.5
Cc1ccccc1NC(=O)CSc1nnc(-c2ccccc2)n1-c1ccccc1	-0.1	37.4*	5.3	-1.8	20.7*
CCN1C(=O)/C(=C\N2CCCc3ccccc32)SC1=S	-0.2	1.0	0.2	0.8	.
O=C1/C(=C/C=C/c2ccccc2)Oc2c1ccc(O)c2CN1CCN(CCO)CC1	-0.1	13.8	37.2	25.8	.
CCOC(=O)c1sc(NC(=O)c2cc3ccccc3o2)nc1C	0.0	30.1*	-0.2	2.4	4.9
COc1ccc(NC(=O)CSc2nnc(-c3cccs3)n2N)c(OC)c1	-0.3	12.8*	7.6	6.0	1.2
CCC[C@H]1[C@@H](NC(=O)C#Cc2ccccc2)CC[C@@]23CCCN2C(=O)CCC[C@@H]13	.	-0.5	.	.	.
COc1cccc(CNC(=O)C[C@H]2CC[C@H]3[C@@H](COc4ccc(NC(=O)c5cccs5)cc4C(=O)N3C)O2)c1	.	59.7*	.	.	43.0*	RORg DNA counter=>40
COC(=O)C1CN(C2CCCC2)CCS(=O)(=O)N1Cc1ccc(F)cc1 (stereo not drawn)	.	-5.9	.	.	.
CN(C)CCNc1ccc(-c2nn(C)c(=O)c3ccccc23)cc1[N+](=O)[O-]	-0.3	15.7	0.3	3.0	.
O=c1c2ccccc2sc2ccc(Cl)cc12	-0.1	79.9*	-11.2	-2.2	77.4*	RORg DNA counter=>40
COc1ccc(Cn2c(NC(=O)c3ccccc3)nc(Cc3ccccc3)c2Cc2ccccc2)cc1	.	3.4	.	.	.
COc1ccc(-c2c(C#N)c(SCC(=O)Nc3ccccc3)nc3c2CCCC3)cc1	1.0	44.5*	-4.0	-1.9	28.9*
Cc1cc(C(F)(F)F)c2c(N)c(C(=O)Nc3cc(C)on3)sc2n1	0.6	86.2*	2.6	-3.0	60.0*	RORg DNA counter=>40
O=C(OCCN1CCN(C2CN(Cc3cn(Cc4ccccc4F)nn3)S(=O)(=O)C2)CC1)c1cc2ccccc2o1 (stereo not drawn)	.	-2.6	.	.	.
CN(C)c1ccc(/C=C(\C#N)C(=O)Nc2nc3c(s2)CCN(Cc2ccccc2)C3)cc1	-0.1	27.9*	29.3	66.2	21.9*
